Screening data: PubChem, several laboratories
aDG glyco act: activators of alpha-DG glycosylation, primary screen, uHTS, Pro5-aDG cells, AlphaScreen | alpha-DG glycosylation AlphaScreen (IIH6); 0% Pro5, 100% B10-LARGE cell signal | hit rate 0.22% among 360,000 | AID 624168, 2012 | activation, % at 10 µM;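 active = activation of at least 8% versus controls, or a plate z-score of at least 8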;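 note: Pro5 are CHO cells carrying HIG-tagged alpha-DG that lacks glycosylation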
Hep lipid drop: inhibitors of hepatocyte lipid droplet formation, primary screen, imaging, high-throughput imaging, BODIPY stain; AML12 mouse hepatocytes, oleate lipid droplets; inhibition, % at 6.5 µM; hit rate 0.4% among 240,000;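 active = lipid droplet intensity inhibited by at least 50%, with more than 500 cells counted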
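Test system: AML12 mouse liver cells; schedule: overnight exposure; technique: high-content imaging of BODIPY-stained droplets and DAPI nuclei; read-out: % inhibition of corrected integrated BODIPY droplet signal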
MPTP block: mitochondrial permeability transition pore inhibitors, primary screen, biochemical, isolated mouse mitochondria, absorbance. hit rate 1.4% among 360,000. AID 602449, 2012. inhibition, % at 10 µM. Ca2+ swelling absorbance, 30 min;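 active = inhibition of 50% or more, scaled per plate between neutral and stimulator controls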
ADAM10 inh: human ADAM10 inhibitors, primary screen, biochemical, QFRET, HTS; Disintegrin and metalloproteinase domain-containing protein 10 (Homo sapiens), O14672; recombinant ADAM10, EDANS/DABCYL FRET peptide cleavage, 3 h; inhibition, % at 7 µM; hit rate 0.62% among 370,000; AID 720582, 2013;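 active = inhibition above a per-campaign cutoff equal to the mean of compounds falling between control-based bounds plus 3 SD, cut at about 20% in these data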
V-ATPase pH: regulators of yeast V-ATPase proton pumping, primary screen, pHLuorin cytosolic pH fluorescence. AID 504577, 2011. hit rate 0.37% among 350,000. response, % at 10 µM. S. cerevisiae; in the data active = response mostly above about 7.3%, no sharp cut-off; inactive = mostly below about 5.4%; note: actives read high
ADAM17 inh: ADAM17 inhibitors, primary screen, biochemical, QFRET; Disintegrin and metalloproteinase domain-containing protein 17 (Homo sapiens), P78536; recombinant ADAM17, EDANS/DABCYL FRET peptide cleavage; inhibition, % at 6.95 µM; hit rate 0.83% among 370,000; AID 720648, 2013;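 active = inhibition above the mean of compounds lying between control limits plus 3 SD, set per campaign, cut at about 8.5% in these data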
Target sequence (P78536 215-824 limits assumed): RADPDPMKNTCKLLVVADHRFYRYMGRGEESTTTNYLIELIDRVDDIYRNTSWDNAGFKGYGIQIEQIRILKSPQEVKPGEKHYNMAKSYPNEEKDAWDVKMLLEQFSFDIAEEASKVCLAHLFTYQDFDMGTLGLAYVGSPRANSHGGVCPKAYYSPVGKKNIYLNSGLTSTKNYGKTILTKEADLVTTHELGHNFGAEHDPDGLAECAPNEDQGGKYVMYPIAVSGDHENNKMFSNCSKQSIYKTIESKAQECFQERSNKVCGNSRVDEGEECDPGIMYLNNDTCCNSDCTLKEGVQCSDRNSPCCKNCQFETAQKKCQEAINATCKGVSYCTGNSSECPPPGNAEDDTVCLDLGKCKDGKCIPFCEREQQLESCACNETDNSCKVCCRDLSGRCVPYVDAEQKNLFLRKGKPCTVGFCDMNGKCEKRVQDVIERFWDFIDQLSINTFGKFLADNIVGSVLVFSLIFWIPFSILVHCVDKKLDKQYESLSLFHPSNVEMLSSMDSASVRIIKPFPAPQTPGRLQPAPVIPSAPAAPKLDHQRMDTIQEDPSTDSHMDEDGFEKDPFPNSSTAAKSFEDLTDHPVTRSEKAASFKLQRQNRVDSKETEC
ADAM10 confirm: human ADAM10 inhibitors, confirmation, biochemical, QFRET, triplicate; inhibition, % at 6.95 µM; ADAM10 QFRET peptide cleavage, EDANS fluorescence; AID 743208, 2013; hit rate 1% among 2,100; shares compounds with ADAM10 inh;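 active = inhibition above about 20% chosen separately for each screening run, limit read from the data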
ADAM17 counter: ADAM17 inhibitors, counter-screen for ADAM10 exosite inhibitor project, biochemical, QFRET, high throughput. ADAM17 QFRET peptide cleavage, EDANS fluorescence. shares compounds with ADAM10 inh. inhibition, % at 6.95 µM. hit rate 0.5% among 2,100;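 active = mean triplicate inhibition above the solvent-only control wells' mean plus 3 SD, cut at about 12% in these data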
Each line names hits and unclear results; the compound was inactive in the other large screens (follow-up assays come after a bar, where shown). This is a sample that favours compounds with a hit; in the whole collection about 3.1% have one here.

CCOC(=O)[C@]12CCCCC/C=C\1N(CCc1ccc(Cl)cc1)C(=O)[C@H]2CC(=O)NCCCN1CCCC1=O	none (no result: aDG glyco act, Hep lipid drop, MPTP block, V-ATPase pH)
Cc1cc(NC(=O)Nc2cccc(F)c2)n(-c2ccccc2)n1	none (no result: aDG glyco act, Hep lipid drop, MPTP block, V-ATPase pH)
Cc1cc(C)cc(NC(=O)C2(C(=O)C3CC3)CC(c3ccccc3C(F)(F)F)=NO2)c1 (stereo unspecified)	none (no result: aDG glyco act, Hep lipid drop, MPTP block, V-ATPase pH)
CN(CCO)C1CN(Cc2cn(Cc3ccccc3C(F)(F)F)nn2)S(=O)(=O)C1 (stereo unspecified)	none (no result: aDG glyco act, Hep lipid drop, MPTP block, V-ATPase pH)
Cc1ccc(N2CC(C(=O)Nc3nnc(SCC(N)=O)s3)CC2=O)cc1 (stereo unspecified)	ADAM10 inh 81 | ADAM10 confirm inactive | ADAM17 counter inactive
CC(C)(C)C(=O)NC1CCCCN(Cc2cccc(Cl)c2)C1=O (stereo unspecified)	none (no result: aDG glyco act, Hep lipid drop, MPTP block, V-ATPase pH)
COC(=O)[C@]12C[C@H](CC(=O)NCC34CC5CC(CC(C5)C3)C4)C(=O)N(Cc3ccco3)C1=C[C@H](COCc1ccccc1)O[C@@H]2C	none (no result: aDG glyco act, Hep lipid drop, MPTP block, V-ATPase pH)
Cc1onc(-c2ccccc2)c1C(=O)NC(=S)NNC(=O)c1cccnc1	ADAM10 inh 24 | ADAM10 confirm inactive | ADAM17 counter inactive
Cn1nnc(NC(=O)c2ccc(C(C)(C)C)cc2)n1	ADAM10 inh 35 (no result: Hep lipid drop) | ADAM10 confirm inactive | ADAM17 counter inactive
CC(O)(c1cccc(F)c1)c1nc(-c2cc3ccccc3o2)cs1 (stereo unspecified)	ADAM10 inh 22 (no result: Hep lipid drop, V-ATPase pH) | ADAM10 confirm inactive | ADAM17 counter inactive
O=C1OCCN1C(=O)[C@H]1[C@H](c2ccc([N+](=O)[O-])cc2)C(c2cccc(Cl)c2)=NN1c1ccccc1	ADAM10 inh 42, ADAM17 inh 17 | ADAM10 confirm inactive | ADAM17 counter inactive
COc1ccc(NC(C)C(=O)N/N=C/c2cc(Br)ccc2OC)cc1 (stereo unspecified)	none
O=S(Cc1ccc(Br)cc1)Cc1nnc(SCc2ccc(Br)cc2)n1-c1ccccc1 (stereo unspecified)	ADAM10 inh 22 (no result: Hep lipid drop) | ADAM10 confirm inactive | ADAM17 counter inactive
O=C1[C@@H]2Cc3c([nH]c4ccccc34)C(c3ccccc3)N2C(=O)CN1C1CCN(Cc2ccccc2)CC1 (stereo partly specified)	none
CC(C)C[C@H](NC(=O)c1[nH]cnc1C(=O)N[C@@H](C)c1ccccc1)C(=O)OC(C)(C)C	ADAM10 inh 24 | ADAM10 confirm inactive | ADAM17 counter inactive
Clc1ccccc1CSc1nncn1NC/C=C/c1ccccc1	ADAM10 inh 20 | ADAM10 confirm inactive | ADAM17 counter inactive
CCOC(=O)CCC(=O)Nc1cc(S(=O)(=O)N2CCOCC2)ccc1N1CCCCC1	ADAM10 inh 22 (no result: Hep lipid drop) | ADAM10 confirm inactive | ADAM17 counter inactive
C=CCC[C@H](Cc1ccc(F)cc1)C(=O)OC[C@H](Cc1c[nH]c2ccccc12)NC(=O)[C@H](CC=C)CC(=O)N[C@H](CO)Cc1ccccc1	ADAM10 inh 21 (no result: Hep lipid drop) | ADAM10 confirm inactive | ADAM17 counter inactive
CCCCCCNC(=O)c1c(N)[nH]c(C(=O)c2ccccc2)c1-c1ccc(O)cc1	none (no result: aDG glyco act, Hep lipid drop, MPTP block, V-ATPase pH)
Cc1cc(=O)c2ccccc2n1CC(=O)NCc1ccccc1	none
CSc1nsc(/C=C/Nc2ccc(Cl)cc2)c1C#N	none (no result: Hep lipid drop)
O=C(O)c1ccc(CSc2nnc(-c3ccc(Cl)cc3)o2)cc1	none
CSc1ccc(Cn2c(C)c(C(=O)NCc3ccc4c(c3)OCCO4)sc2=O)cc1	ADAM10 inh 20 (no result: Hep lipid drop, V-ATPase pH) | ADAM10 confirm inactive | ADAM17 counter inactive
CC(C)[C@@H](CO)N(Cc1cn(Cc2ccccc2)nn1)S(=O)(=O)c1ccccc1Br	none (no result: aDG glyco act, Hep lipid drop, MPTP block, V-ATPase pH)
Cc1cccc(-n2c(SCC(=O)NCc3ccc4c(c3)OCO4)nc3ccccc3c2=O)c1	none
CN(c1ccc(OCC(=O)OCC(=O)Nc2ccc(F)cc2)cc1)S(=O)(=O)c1ccc(Cl)cc1	ADAM10 inh 20 | ADAM10 confirm inactive | ADAM17 counter inactive
CCCCn1c(=N)n(CC(O)COc2ccc(C)cc2)c2ccccc21 (stereo unspecified)	none (no result: Hep lipid drop)
Cc1cccc(N2CCN(S(=O)(=O)c3ccc4c(c3)CC(=O)N4C)CC2)c1C	ADAM10 inh 21 | ADAM10 confirm inactive | ADAM17 counter inactive
CC(C)C[C@H](NC(=O)c1nc[nH]c1C(=O)NCc1ccccc1)C(=O)OC(C)(C)C	ADAM10 inh 22 | ADAM10 confirm inactive | ADAM17 counter inactive
COc1ccc2nc(SCC(=O)Nc3ccc(S(=O)(=O)N4CCCC4)cc3)c(C#N)cc2c1	ADAM10 inh 72 | ADAM10 confirm 20 | ADAM17 counter inactive
CC(=O)Oc1ccc2ccccc2c1C(NC(=O)Cc1ccccc1)c1ccc(Cl)cc1 (stereo unspecified)	ADAM10 inh 22 (no result: Hep lipid drop) | ADAM10 confirm inactive | ADAM17 counter inactive
Cc1cccc(NC(=O)c2nc[nH]c2C(=O)N[C@@H](CCCCNC(=O)OC(C)(C)C)C(=O)OC(C)(C)C)c1	ADAM10 inh 33, ADAM17 inh 12 | ADAM10 confirm inactive | ADAM17 counter inactive
COc1ccc(C(=O)N2CC3(CC(c4cccc(NC(=O)COc5ccc(Cl)cc5)c4)=NO3)C[C@@H]2C(N)=O)cc1 (stereo partly specified)	ADAM10 inh 23 | ADAM10 confirm inactive | ADAM17 counter inactive
COCCCN1C(=O)[C@H](CC(=O)NCc2cccs2)[C@]2(C(=O)OC)CCCCC=C12	none (no result: aDG glyco act, Hep lipid drop, MPTP block, V-ATPase pH)
CCOC(=O)c1cccc(NC(=O)CN(C)S(=O)(=O)c2ccc(F)cc2)c1	none (no result: aDG glyco act, Hep lipid drop, MPTP block, V-ATPase pH)
CNC(=S)N/N=C/c1cn(CCOc2ccc(OC)cc2)c2ccccc12	ADAM10 inh 20 | ADAM10 confirm inactive | ADAM17 counter inactive
CC(C)c1ccc(NC(=O)CSc2nnc(-c3ccco3)n2C)cc1	none (no result: aDG glyco act, Hep lipid drop, MPTP block, V-ATPase pH)
Cc1cccnc1NC(=O)COc1ccc2oc3c(c2c1)CCCC3	ADAM10 inh 82 | ADAM10 confirm inactive | ADAM17 counter inactive
Cc1ccc(SCCNC(=O)c2ccc(C)c(S(=O)(=O)Nc3ccccc3C)c2)cc1	ADAM10 inh 21 (no result: Hep lipid drop) | ADAM10 confirm inactive | ADAM17 counter inactive
